The values below come from ChEMBL document CHEMBL4373713, “Effect of 1-Deoxynojirimycin Isolated from Mulberry Leaves on Glucose Metabolism and Gut Microbiota in a Streptozotocin-Induced Diabetic Mouse Model” (J Nat Prod, 2019).

Calls of active or inactive are those of the source. The rule behind the calls is not given here.

Assay [1] has as its system Mus musculus. Nature of the assay: Antidiabetic activity in STZ-induced Kunming mouse model of diabetes assessed as down regulation of glucose-6-phosphatase expression level in liver at 62.5 to 125 m/kg, po administered QD administered via gavage for 4 weeks by Western blot analysis. It counts as functional, organism-based. In outline: (§1)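 Livers from diabetic mice after 28 days of daily gavage (31.25–125 mg/kg) were homogenized and spun at 14 000g, 4 °C. Proteins were run on 10% SDS-PAGE and transferred to PVDF, then blocked in 5% milk for 1 h. Primary antibodies (GK, PK, PFK, PCB, PEPCK, FBPase, G-6-Pase, p-IR Tyr999, p-IRS-1 Ser307) were applied for 1 h at 25 °C, followed by HRP anti-rabbit IgG and ECL detection. Mean ± SD, Duncan's test.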

Assay [2] concerns Mus musculus. The assay is described as follows: Antidiabetic activity in STZ-induced Kunming mouse model of diabetes assessed as down regulation of fructose-1-6-phosphatase expression level in liver at 31.25 to 125 m/kg, po administered QD administered via gavage for 4 weeks by Western blot analysis. It counts as functional, organism-based. Put shortly: as §1
For assay [3], the system named is Mus musculus. The assay is described as follows: Antidiabetic activity in po dosed STZ-induced Kunming mouse model of diabetes assessed as increase in Firmicutes level in feces administered QD administered via gavage for 4 weeks by 16S rDNA based Illumina sequencing method. The format is functional, organism-based.
The subject of assay [4] is Mus musculus. Nature of the assay: Antidiabetic activity in po dosed STZ-induced Kunming mouse model of diabetes assessed as increase in Bacteroidetes level in feces administered QD administered via gavage for 4 weeks by 16S rDNA based Illumina sequencing method. The format is functional, organism-based.
Assay [5] concerns Mus musculus. The assay is described as follows: Antidiabetic activity in STZ-induced Kunming mouse model of diabetes assessed as increase in Lactobacillus level in feces at 31.25 to 125 mg/kg, po administered QD administered via gavage for 4 weeks by 16S rDNA based Illumina sequencing method. The format is functional, organism-based.
The test system of assay [6] is Mus musculus. The assay is described as follows: Antidiabetic activity in STZ-induced Kunming mouse model of diabetes assessed as increase in Lackno-spiraceae NK4A136 level in feces at 31.25 to 125 mg/kg, po administered QD administered via gavage for 4 weeks by 16S rDNA based Illumina sequencing method. It counts as functional, organism-based.
The test system of assay [7] is Mus musculus. The assay is described as follows: Antidiabetic activity in STZ-induced Kunming mouse model of diabetes assessed as increase in Oscillibacter level in feces at 31.25 to 125 mg/kg, po administered QD administered via gavage for 4 weeks by 16S rDNA based Illumina sequencing method. It counts as functional, organism-based.
Assay [8] deals with Mus musculus. The assay is described as follows: Antidiabetic activity in STZ-induced Kunming mouse model of diabetes assessed as decrease in Escherichia-Shigella level in feces at 31.25 to 125 mg/kg, po administered QD administered via gavage for 4 weeks by 16S rDNA based Illumina sequencing method. It counts as functional, organism-based.
Assay [9] relates to Mus musculus. The assay is described as follows: Antidiabetic activity in STZ-induced Kunming mouse model of diabetes assessed as increase in Bifidobacterium level in feces at 31.25 to 125 mg/kg, po administered QD administered via gavage for 4 weeks by 16S rDNA based Illumina sequencing method. It counts as functional, organism-based.
Assay [10] has as its system Mus musculus. The assay is described as follows: Antidiabetic activity in STZ-induced Kunming mouse model of diabetes assessed as decrease in Rumino-coccaceae UCG-014 level in feces at 31.25 to 125 mg/kg, po administered QD administered via gavage for 4 weeks by 16S rDNA based Illumina sequencing method. It counts as functional, organism-based.
The test system of assay [11] is Mus musculus. Nature of the assay: Antidiabetic activity in STZ-induced Kunming mouse model of diabetes assessed as decrease in Weis-sella level in feces at 31.25 to 125 mg/kg, po administered QD administered via gavage for 4 weeks by 16S rDNA based DNA sequencing analysis. The format is functional, organism-based.
In assay [12] the test system is Mus musculus. Nature of the assay: Antidiabetic activity in STZ-induced Kunming mouse model of diabetes assessed as decrease in Ruminococcus level in feces at 31.25 to 125 mg/kg, po administered QD administered via gavage for 4 weeks by 16S rDNA based DNA sequencing analysis. The format is functional, organism-based.
Assay [13] concerns Mus musculus. The assay is described as follows: Antidiabetic activity in STZ-induced Kunming mouse model of diabetes assessed as decrease in Prevo-tellaceae Ga6A1 level in feces at 31.25 to 125 mg/kg, po administered QD administered via gavage for 4 weeks by 16S rDNA based DNA sequencing analysis. The format is functional, organism-based.
Assay [14] relates to Mus musculus. The assay is described as follows: Antidiabetic activity in STZ-induced Kunming mouse model of diabetes assessed as decrease in Anaer-ostipes level in feces at 31.25 to 125 mg/kg, po administered QD administered via gavage for 4 weeks by 16S rDNA based DNA sequencing analysis. It counts as functional, organism-based.
Assay [15] concerns Mus musculus. Nature of the assay: Antidiabetic activity in STZ-induced Kunming mouse model of diabetes assessed as increase in Lactococcus level in feces at 31.25 to 125 mg/kg, po administered QD administered via gavage for 4 weeks by 16S rDNA based DNA sequencing analysis. It counts as functional, organism-based.
In assay [16] the test system is Mus musculus. The assay is described as follows: Antidiabetic activity in STZ-induced Kunming mouse model of diabetes assessed as increase in Lachnospiraceae level in feces at 31.25 to 125 mg/kg, po administered QD administered via gavage for 4 weeks by 16S rDNA based DNA sequencing analysis. The format is functional, organism-based.
Assay [17] concerns Mus musculus. The assay is described as follows: Antidiabetic activity in STZ-induced Kunming mouse model of diabetes assessed as increase in Alistipes level in feces at 31.25 to 125 mg/kg, po administered QD administered via gavage for 4 weeks by 16S rDNA based DNA sequencing analysis. It counts as functional, organism-based.
In assay [18] the test system is Mus musculus. The assay is described as follows: Antidiabetic activity in STZ-induced Kunming mouse model of diabetes assessed as decrease in Klebsiella level in feces at 62.5 to 125 mg/kg, po administered QD administered via gavage for 4 weeks by 16S rDNA based DNA sequencing analysis. The format is functional, organism-based.
In assay [19] the test system is Mus musculus. The assay is described as follows: Antidiabetic activity in STZ-induced Kunming mouse model of diabetes assessed as decrease in Prevo-tellaceae UCG-001 level in feces at 62.5 to 125 mg/kg, po administered QD administered via gavage for 4 weeks by 16S rDNA based DNA sequencing analysis. It counts as functional, organism-based.
In assay [20] the test system is Mus musculus. The assay is described as follows: Antidiabetic activity in STZ-induced Kunming mouse model of diabetes assessed as decrease in Bacteroidales S24-7 level in feces at 62.5 to 125 mg/kg, po administered QD administered via gavage for 4 weeks by 16S rDNA based DNA sequencing analysis. It counts as functional, organism-based.
Assay [21] relates to Mus musculus. The assay is described as follows: Antidiabetic activity in STZ-induced diabetic Kunming mouse assessed as increase in body weight gain at 62.5 to 125 mg/kg, po QD administered via gavage for 4 weeks and measured every 3 days for 28 day.

Regarding `OC[C@H]1NC[C@H](O)[C@@H](O)[C@@H]1O`, the result in assay [1], in assay [2], in assay [5], in assay [6], in assay [7] and in [9] was Active. For the same compound, the outcome in assay [10], in assay [11], in assay [12], in [13], in assay [14] and in [16] was Active. In addition, the result in [17], in assay [18], in [19], in assay [20] and in assay [21] was Active. The Activity result in assay [3] and in assay [4] was “Dose-dependent effect” each time. Further, the outcome in assay [8] and in [15] was inactive.
